Reference: the EternaBench riboswitch data

Tested on: MS2 coat protein
Experiment: apparent Kd, MS2 coat protein; higher = weaker binding; RNA-MaP array; FMN 200 µM where present
How it was run: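 Green signal was scaled to red-channel RNA signal and control-cluster median Fmax, and the apparent Kd was taken as the median of filtered per-cluster binding-curve fits. The binding series used SNAP-549-labelled MS2 coat protein from 0.7 or 1.5 nM, doubling to 3 µM, on designs transcribed by stalled E. coli RNA polymerase on Illumina sequencing-chip clusters. Each series ran without and then with constant ligand in 100 mM Tris-HCl pH 7.5, 80 mM KCl, 4 mM MgCl2, BSA, DTT, yeast tRNA and Tween-20.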

[1] = designed as: OFF switch for flavin mononucleotide, no ligand
[2] = ligand present: flavin mononucleotide, designed as: OFF switch for flavin mononucleotide
[3] = designed as: ON switch for flavin mononucleotide, no ligand
[4] = ligand present: flavin mononucleotide, designed as: ON switch for flavin mononucleotide

Sequence	apparent Kd [1]	apparent Kd [2]	apparent Kd [3]	apparent Kd [4]
UCUGCCGCCGUGAGGAUAUGCCCAAACAAAAGCGGGCAGAAGGCACAUGAGGAUCACCCAUGUCCCGCGGUUUU	18.5 nM	37 nM	–	–
UGAUAGAGCCUAGGAUAUUCGGAUCUACUACAAGGAGAAGGAGGUAGUCGGUGACGAACAUGAGGAUCACCCAUGUCGUCCUUC	67.8 nM	69.9 nM	–	–
ACAAAUGGAGGAUAUACAUGAGGAUCACCCAUGUAUAUCCUACAUAUGUGAUUUUUAUGUAGAAGGCCAUUUGA	12.8 nM	13.4 nM	–	–
UUUAGAUUCAGAGGAUAUUGAUGUUGUAUUUUACAAGAAGGCUGAUUGGUUUGAAUUGUUUUUUAACAUGAGGAUCACCCAUGU	–	–	28.5 nM	20.7 nM
UUUAAUCGAAACAUGAGGAUCACCCAUGUGUUGUAAUUAACAUAGGAUAUUUGUAUACUUUUGUAAAAGAAGGAUGAUAAUACU	–	–	17.1 nM	13.6 nM
CUCGUGUAAGGAUAUGCGGGCGGGCGCGUUUGUGUUUGUUUGUAGAAGGUACAUGAGGAUCACCCAUGUACUGG	25.5 nM	57.4 nM	–	–
UUGGUAUUUGUAGGAUAUCUGUCGCCACCGUGUGGAGAAGGACGAACAUGAGGAUCACCCAUGUAUCAUGGUGUGGGCUUUGCU	302 nM	317 nM	–	–
GCACGUGGACAGAAGGCGACAUGAGGAUCACCCAUGUUGGCUCGGGUAUGACCAAUCCGCAUGAUCGAGGAUAUGUCUGCGGGC	264 nM	15.9 nM	–	–
AAGAGAAAAGCAGGAUAUCUAUAGGCUCCUUAACAUGAGGAUCACCCAUGUAGAGAAGGGCUAAGACCGACUCUUCGGAGUUGA	9.23 nM	27.6 nM	–	–
GGGUACAUCGGAGGAUAUUAUGUAAAUACAUGAGGAUCACCCAUGUCGAUGGAGACAUCGGAGAUUGAGAAGGCCGAUGUACCG	–	–	119 nM	8.94 nM
CGAAGUCCGUAGAAGGGUGACAUGAGGAUCACCCAUGUGCGAGCCGAGGGAGUCAGCGGCUCGCCACAGGAUAUACGGAUCACG	–	–	17.1 nM	61.8 nM
UAUAUAUAGUAAGGAUAUGUAUAUAAUUUAUAAACAGAAGGUACUGACAUGAGGAUCACCCAUGUUUUAGUGUGGGCAUGUAGA	72.8 nM	141 nM	–	–
AUCCAGGUAACAUGAGGAUCACCCAUGUUCCUUCGCUCUGGCAAGGAUAUGAAGGGAUUGUCCCAUCAGAAGGUGCAUGGGUGC	–	–	23 nM	19.9 nM
AAACACGGACAUGAGGAUCACCCAUGUGGCGAAAGCCUUGGGAGAAGGCCGUAUGCAAAGCAUACGGAGGAUAUUCAUACCGUG	–	–	1410 nM	67.9 nM
GCGUAUAUAUUAUUUAUUUAACUGUCAGAAGGUGAGAAGACGACAUGAGGAUCACCCAUGUUAUUCAAGGAUAUGAUAAUGCGC	–	–	13.5 nM	8.94 nM
AUUGUUAAGUUAGGAUAUAGUAAAAUAAUUUAGUUAGAAGGAGCUCACAUGAGGAUCACCCAUGUAAGAGGAUCACCCAUGUAU	25.6 nM	20.1 nM	–	–
AUCCUGCGAGGAUAUACAUAAUUUUUUUCAUUUGGUUGCGAACAUGAGGAUCACCCAUGUAGAAGGUGCUUCAC	66.7 nM	62.5 nM	–	–
GUUUUCGCAUGAGGAUAUGCUCGCAUUUCAAGAGCAGAAGGUAUGUCUAUAGACAUGAGGAUCACCCAUGUAUCUAACUUUGAA	–	–	352 nM	65 nM
AGUGUGUGGCAGGAUAUGCGAUUUGUCGGUGUAGCAGAAGGGUCUACAUGAGGAUCACCCAUGUGUGCGGUUGA	438 nM	446 nM	–	–
CUUUUGUGAGGAUAUCAGUAGUAAAAAAAUAAAAUUACUAUUGAGAAGGCACAUGAGGAUCACCCAUGUUCCUC	34.5 nM	168 nM	–	–
CCAUAUAACUGAGGAUAUACUCACCACUAACAUGUAGAAGGCAGACAUGAGGAUCACCCAUGUGAUUUCUCAAUAUUAUACAUC	901 nM	658 nM	–	–
UUUUAACAUGAGGAUCACCCAUGUGAGGAUAUCGAAAUUUAUAUUUAUAUUAAUUAUUCGAGAAGGCACAUUUU	163 nM	133 nM	–	–
AGAUAACACCAGAAGGACAUGAGGAUCACCCAUGUAGGAUAUGGGCAUCACUCGAGAAAGAAAAGACCAUAUGGACACAUGGUC	–	–	160 nM	13.2 nM
GCCUUAUCCGUCAGGAUAUACAUUUGUUAGUUGUUGUAGAAGGGACAUGAGGAUCACCCAUGUACAUUACAUUG	19.4 nM	22.4 nM	–	–

Sequence	apparent Kd [1]	apparent Kd [2]	apparent Kd [3]	apparent Kd [4]
AAAAUGUCAGGAUAUGCGAAGGCGUCUGAUAGACGAGGCUAGCAGAAGGGACAUGAGGAUCACCCAUGUAAAAA	52.6 nM	152 nM	–	–
UACGAGUCAGGAUAUUGGGCAAUAGCAUUACGGAACGAUCACAAGAAGGGACAUGAGGAUCACCCAUGUUAUAU	23.8 nM	21.7 nM	–	–
UUUUACAUAGGAUAUAGUCUUUUUUACAUGAGGAUCACCCAUGUCUCUCUUUUUUUUUUUCUAGAAGGAUGUUUUU	42.9 nM	30.9 nM	–	–
CGCUAAGAGAACGAUACGAGAAGACAUGAGGAUCACCCAUGUAGAAGGACAACGGAAUAAACGUUGUAGGAUAUACACUUAGCG	15 nM	20.6 nM	–	–
CUCGUCUGGAAACGGAGCGGCCAACAUGAGGAUCACCCAUGUGAGGAUAUGCCUACUAAAAGUAGGCAGAAGGCGCACUUGGCA	23.6 nM	34.1 nM	–	–
AUUUCAUUCCUUCGACCAUUACCGAGAAGGGUCCACAUGAGGAUCACCCAUGUGGUCCUGAGCGGACAGGAUAUCGGAGUCGGG	18.2 nM	17.7 nM	–	–
GUGACGAAUGUAGGAUAUGCUGAGGAAUACUCAGCAGAAGGACAUGAGGAUCACCCAUGUACUAUGAGUGAAUAAUAACGUCAC	77.4 nM	881 nM	–	–
GGACGACACAUCUACAUGAGGAUCACCCAUGUCAAAAGACAUGAGGAUAUGCUACCUAAUUGGUAGCAGAAGGCAUGGUCGUCC	–	–	1370 nM	67.2 nM
GAAGAGACAGGAUAUACAUGAGGAUCACCCAUGUGAGUAUGUUGGAGGCGGAGGAGGUGUAGAAGGGUCAAAGA	24.3 nM	26.1 nM	–	–
AAUAUGUUGCAGAAGGCCAUGUUGUGGUAGUACCUCAUGACAUGAGGAUCACCCAUGUCUGUGAUGGAGGAUAUGCAAUAUAUU	8.87 nM	14.8 nM	–	–
UAUAUAUAGUAAGGAUAUGUAAUUAUUUAAUAAACAGAAGGUACUGACAUGAGGAUCACCCAUGUUUUAGUGUGGGCAUGUAGA	80.5 nM	135 nM	–	–
AAUAAACUCACAGGAUAUAGCAGAGGUCGCGUGAACUUACAGGCGACGAGGCUAGAAGGGUGACCACAUGAGGAUCACCCAUGU	–	–	858 nM	95.8 nM
AACCUAUUACAGAAGGCCAGCUACAUGAGGAUCACCCAUGUCGAGUCAUGGAGGAUAUGUAGUAAUUUGCACGCGGACGAGUAC	–	–	52.6 nM	5.82 nM
GCAGGUUUACGAGGAUAUGGGUGGUACGGACAUGAGGAUCACCCAUGUCUCCCAGAAGGCGUAGCCUAACAAAGAGAACAGGAG	–	–	111 nM	19.2 nM
AGAUGGUAGAGAGGAUAUCAUGUGCUGACAUGAGGAUCACCCAUGUAGGGACGUCAGUCCAAUUAUGAGAAGGCUCUACCAUCU	–	–	49.4 nM	40.2 nM
AAACAUGUCCGAGGAUAUCUGGAAACACUUUCAAGAGAAGGCGGACAUGAGGAUCACCCAUGUCUCUCCUCAUCAAAUCCAAGU	6.53 nM	30.2 nM	–	–
GCGUGUCAUGUAGGAUAUGACACAGGAAACUGGUCAGAAGGACAUGAGGAUCACCCAUGUAAAAUGUUCAAGAAUAACACAUGC	50.6 nM	185 nM	–	–
GCGUUGAACGAGAAGGCCAAUACAUGAGGAUCACCCAUGUAGUGAAGUAUUGGAGGAUAUCGAUCGUCGUCUCAUGAGCAACGC	8.88 nM	25.3 nM	–	–
UUAUACGUUGAGGAUAUGUCAGUUAGUAUAUUUACAGAAGGCGAUACAUGAGGAUCACCCAUGUUUAUGGGCAU	213 nM	149 nM	–	–
UUUAAGUCAGGAUAUCGUUAAUUUAAUUAUUUAUUUUAAUUCGAGAAGGGACAUGAGGAUCACCCAUGUAAUUU	36.1 nM	55.9 nM	–	–
GUGCACAUUCGAGGAUAUCGGAGAGAGAUCAUUCGAGAAGGCGAUUCAUGAUGUAUUAUCCUGGACAUGAGGAUCACCCAUGUG	–	–	361 nM	107 nM
AGUCGGAGCAGAGGAUAUUACAUGAGGAUCACCCAUGUAAUAAGAUCAAGCUGGAAACAGCAAUGUAAGAAGGCUGCUCCGACA	16.3 nM	45.6 nM	–	–
CCAGGCGUAUAGGAUAUACGUGUCGAGUUCGCUGUAGAAGGAUACACAUGAGGAUCACCCAUGUUUGCCAGUGG	24.5 nM	21.2 nM	–	–
AGCGGCGCGGGCCACCGCAGAACCAGAAGGACAUGAGGAUCACCCAUGUAACAAAACAGGGCGGUGUAGGAUAUGGCAGGCUCG	35.9 nM	83.2 nM	–	–
